Test results reported in the array DNA melting data of Ke et al. (doi:10.1101/2024.01.08.574731).

How the values were obtained:
[1] = melting temperature; fluorescence melt of hairpins on a sequencing array, two-state fit, raised by 9.35 °C to match UV melts; settings: sodium 0.088 M
Outline: (§1)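 To match UV melts, fitted temperatures were raised by 9.35 °C. These fits were bootstrapped two-state models that gave melting temperature and folding enthalpy, combined by inverse variance over four replicates. The input was normalised Cy3 fluorescence of library hairpins with annealed Cy3 and quencher oligos on a sequenced MiSeq flow cell, imaged in 50 mM Na-HEPES pH 8.0, 25 mM NaCl in 2.5 °C steps up to 60 °C.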

[2] = folding enthalpy; higher = less favourable; fluorescence melt of hairpins on a sequencing array, two-state fit; settings: sodium 0.088 M
Outline: as §1

Sequence | Tm [1] [°C] | folding enthalpy [2] [kcal/mol]
GGTAGCGGAAACGTTGCC ((.(.((....)).).)) | 39.3 | -25.2
GGTAGGCGAAAGCCAACC (((.(((....))).))) | 57.6 | -28.1
GGTAGGCGAAAGCCACC (((.(((....)))))) | 58.2 | -16
GGTAGGGGAAACCCTACC (((((((....))))))) | 64.6 | -44.1
GGTAGTCCGAAAGGAACC (((..(((....)))))) | 27.1 | -12.4
GGTAGTGGAAACACTGCC ((.((((....)))).)) | 53 | -38.9
GGTATAACGAAAGTTACC (((..(((....)))))) | 37.8 | -13.7
GGTATACGAAAGTAGACC (((.(((....))).))) | 52.1 | -50.9
GGTATAGGAAACCATACC (((((.(....).))))) | 36.7 | -23.1
GGTATCGAAAGATAACC ((((((....))).))) | 40.8 | -21.5
GGTATCGAAAGATACACC ((((((....)))..))) | 42.9 | -11.8
GGTATCGAAAGATACC ((((((....)))))) | 62.1 | -43.2
GGTATCGGAAACGATACC (((((((....))))))) | 64 | -48.7
GGTATCGGAAACGATGCC ((.((((....)))).)) | 54.6 | -37.9
GGTATCGGAAACGGTACC ((((.((....)).)))) | 51.6 | -40.6
GGTATGACGAAAGTCACC (((..(((....)))))) | 33.6 | -11.8
GGTATGCCGAAAGGCACC (((..(((....)))))) | 34.1 | -9.19
GGTATGCGAAAGCACACC (((.(((....))).))) | 49.7 | -27.7
GGTATGCGAAAGCAGACC (((.(((....))).))) | 65.1 | -35.3
GGTATTCGAAAGAACACC (((.(((....))).))) | 39.3 | -29.4
GGTATTGGAAACGATACC (((((.(....).))))) | 44.4 | -33.4
GGTCAACGAAAGTTAACC (((.(((....))).))) | 39.3 | -25
GGTCAAGGAAACTTGGCC ((.((((....)))).)) | 52.8 | -38.1

Sequence | Tm [1] [°C] | folding enthalpy [2] [kcal/mol]
GGTCACACGAAAGTGACC (((..(((....)))))) | 58.2 | -35.5
GGTCACCGAAAGGTTACC (((.(((....))).))) | 50.1 | -27.2
GGTCACGAAAGTGCACC ((((((....))).))) | 52.5 | -28.3
GGTCACGGAAACATGACC (((((.(....).))))) | 44.4 | -28.4
GGTCAGCGAAAGCTACC (((.(((....)))))) | 47.5 | -16.7
GGTCAGGGAAACCTGGCC ((.((((....)))).)) | 57.5 | -42.2
GGTCAGGGAAACCTGGTC (..((((....))))..) | 35.7 | -15.9
GGTCATCGAAAGATCACC (((.(((....))).))) | 35.7 | -30.2
GGTCATGGAAACGTGACC (((((.(....).))))) | 53.6 | -52.9
GGTCCACCGAAAGGTACC (((..(((....)))))) | 29.2 | -11.9
GGTCCACGAAAGTGCACC (((.(((....))).))) | 44.5 | -25.9
GGTCCAGGAAACTGAACC (((.(((....))).))) | 40 | -34.6
GGTCCCGAAAGGGGAACC ((((((....)))..))) | 48.5 | -17.2
GGTCCCGAAAGGGGCACC ((((((....)))..))) | 50.7 | -11.3
GGTCCCGAAAGGGTTACC ((((((....)))..))) | 39.6 | -15.4
GGTCCCGGAAACAGGACC (((((.(....).))))) | 49.7 | -28.6
GGTCCGCCGAAAGGCACC (((..(((....)))))) | 28.3 | -8.71
GGTCCGCGAAAGCGTACC (((.(((....))).))) | 54.1 | -27.2
GGTCCTCGAAAGAGAACC (((.(((....))).))) | 46.8 | -32.2
GGTCCTGGAAACAAGACC ((((.((....)).)))) | 36.2 | -32.1
GGTCCTGGAAACAGAACC (((.(((....))).))) | 38.9 | -29.7
GGTCCTGGAAACAGGATC (.(((((....))))).) | 51 | -31.8
GGTCGAACGAAAGTTACC (((..(((....)))))) | 26.6 | -11.7

Sequence | Tm [1] [°C] | folding enthalpy [2] [kcal/mol]
GGTCGACGAAAGTCAACC (((.(((....))).))) | 49.9 | -32.2
GGTCGACGAAAGTCTACC (((.(((....))).))) | 49.8 | -34.7
GGTCGAGGAAACTCGGTC (..((((....))))..) | 38.4 | -16.2
GGTCGCCGAAAGGCCACC (((.(((....))).))) | 48.1 | -15.7
GGTCGCGAAAGCGCCACC ((((((....)))..))) | 47.8 | -11.2
GGTCGCGAAAGCGGAACC ((((((....)))..))) | 47.8 | -15.3
GGTCGCGAAAGCGTTACC ((((((....)))..))) | 41.4 | -14.6
GGTCGCTCGAAAGAGACC (((..(((....)))))) | 49.1 | -20.6
GGTCGGCCGAAAGGCACC (((..(((....)))))) | 34.7 | -10.9
GGTCGGCGAAAGCCACC (((.(((....)))))) | 55.3 | -14.8
GGTCGGGCGAAAGCCACC (((..(((....)))))) | 34 | -11.9
GGTCGGGGAAACCCGATC (.(((((....))))).) | 56.7 | -32
GGTCGGGGAAACCTGGCC ((.(.((....)).).)) | 48.4 | -28.7
GGTCGGTCGAAAGACACC (((..(((....)))))) | 33.4 | -13.4
GGTCGTCCGAAAGGAACC (((..(((....)))))) | 26.3 | -9.14
GGTCGTCGAAAGACCACC (((.(((....))).))) | 45.9 | -19.8
GGTCGTCGAAAGACTACC (((.(((....))).))) | 48.6 | -30.6
GGTCGTGAAAACGACC ((((((....)))))) | 69.2 | -34.3
GGTCGTGGAAACGCGATC (.(((.(....).))).) | 43.8 | -26.9
GGTCTAGAAATAGACC ((((((....)))))) | 51.8 | -38.1
GGTCTCCGAAAGGACACC (((.(((....))).))) | 42.1 | -24.5
GGTCTCCGAAAGGATACC (((.(((....))).))) | 48.1 | -26.8
GGTCTCGAAAGAGAGACC ((((((....)))..))) | 54.9 | -29.6

Sequence | Tm [1] [°C] | folding enthalpy [2] [kcal/mol]
GGTCTCGAAAGAGGGACC ((((((....)))..))) | 44 | -22.4
GGTCTCGAAAGAGTAACC ((((((....)))..))) | 35.1 | -21.9
GGTCTCGAAAGAGTGACC ((((((....)))..))) | 39.8 | -24.5
GGTCTCGGAAACGAGGTC (..((((....))))..) | 38.2 | -15.9
GGTCTGCGAAAGCAAACC (((.(((....))).))) | 47.1 | -26.9
GGTCTTGGAAACAAGGCC ((.((((....)))).)) | 54.7 | -48.6
GGTGAAGGAAACCTCACC (((((.(....).))))) | 46.2 | -29.6
GGTGAAGGAAACTTCATC (.(((((....))))).) | 42.1 | -25.3
GGTGACGAAAGTCACACC ((((((....)))..))) | 56 | -7.84
GGTGACGAAAGTCCGACC ((((((....)))..))) | 39 | -15.3
GGTGACGAAAGTCCTACC ((((((....)))..))) | 33.5 | -13.8
GGTGACGAAAGTCTACC ((((((....))).))) | 49 | -21.4
GGTGACGGAAACGTTGCC ((..(((....)))..)) | 48.1 | -34.3
GGTGAGCCGAAAGGCACC (((..(((....)))))) | 44.3 | -13.2
GGTGAGCGAAAGCTACC (((.(((....)))))) | 51.7 | -19.2
GGTGAGGGAAACCTCGTC (..((((....))))..) | 33.2 | -13.3
GGTGAGGGAAACTTCACC (((((.(....).))))) | 46.8 | -32.1
GGTGAGTCGAAAGACACC (((..(((....)))))) | 39.5 | -17.9
GGTGATCGAAAGATAACC (((.(((....))).))) | 47.7 | -29.5
GGTGATGGAAACATCACC (((((((....))))))) | 65.6 | -39.6
GGTGATGGAAACATCATC (.(((((....))))).) | 47.8 | -30.6
GGTGATGGAAACATTACC (((.(((....))).))) | 45.2 | -30.2
